In PubChem BioAssay AID1735 (Vanderbilt High Throughput Screening Facility, 2009):
pEC50: −log10 of the molar value. Records with an inconclusive call do not appear. Active and inactive are the calls of the source.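 How the source made its calls: active means sigmoid dose curve converging in at least two of three replicates, including loose fits with few points beside the midpoint; inactive means curve converging in fewer than two replicates.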

system: HEK293 thallium flux, FluoZin-2 fluorescence, ouabain+bumetanide; assay: parental HEK thallium flux modulation, ouabain plus bumetanide, dose response, counter-screen for KCC2 modulator project, HEK cells, counterscreen 2 (AID 1735)
In short: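 Material: HEK cells | Buffer or medium: HBSS-HEPES plus ouabain and bumetanide | Also added: Thallium stimulus buffer at pH 7.3 | Doses: 11-point threefold dilution series, top dose 30 µM | Schedule: Overnight plating, 10–20 s after thallium read | Detection: Kinetic fluorescence of FluoZin-2 dye, loaded as 0.5 µM AM ester | Repeats: Triplicate, replicates fitted separately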

| SMILES | EC50 | pEC50 |
| --- | --- | --- |
| NC(=S)N=Nc1c(O)n(Cc2ccccc2)c2ccccc12 | 88.3 nM (inactive) | – |
| NC(=S)N=Nc1c(O)n(Cc2ccc(F)cc2)c2ccccc12 | – | 5.66 |
| COC(=O)[C@@H](NC(=O)O[C@@H]1C(=O)c2ccc(OC)cc2O[C@H]1c1cccc(C(F)(F)F)c1)C(C)C | – | 6.21 |
| Cc1nn(-c2nc3ccccc3[nH]2)c(N)c1-c1ccccc1 | – | 5.61 |
| CC(=O)c1cccc(NC(=S)NC(=O)c2ccc(C)cc2)c1 | – | 5.80 |
| CCOc1[nH]n(-c2ccccc2)c(=O)c1C=Nc1ccc(F)cc1F | – | 5.66 |
| S=C(NCCc1ccccc1)N/N=C/c1cccc(Cl)c1Cl | 14300 nM (inactive) | – |
| O=C(NC(=S)Nc1ccc2c(c1)OCO2)c1ccc(Cl)cc1 | 58.5 nM (inactive) | – |
| CCOCCCNC(=O)c1ccc(-n2c(=S)[nH]c3ccccc3c2=O)cc1 | 24200 nM (inactive) | – |
| COC(=O)c1sccc1NC(=S)OC | – | 5.80 |
| COc1ccc(Cn2c(=S)[nH]c3ccccc32)cc1 | – | 6.40 |
| Cc1onc(-c2ccccc2Cl)c1C(=O)NC(=S)Nc1ccc(C(C)C)cc1 | – | 6.61 |
| CCOc1ccc2nc(SC3CC(=O)N(c4cccc(OC)c4)C3=O)sc2c1 (stereo not drawn) | – | 5.49 |
| Cc1ccc(-c2n[nH]c(=S)n2/N=C/C=C\c2ccccc2[N+](=O)[O-])cc1 | – | 6.19 |
| O=C(NC(=S)Nc1nc(-c2cccc([N+](=O)[O-])c2)cs1)c1cc(Cl)ccc1Cl | – | 6.16 |
| COc1ccc(N2C(=S)N=C(Nc3cccc(C)c3)C23CCCCC3)cc1 | – | 5.58 |
| O=[N+]([O-])c1ccc(-c2cn(-c3ccccc3F)c(=S)[nH]2)cc1 | – | 6.28 |
| N=C1SCC(=O)N1c1ncc(Cc2cccc(Cl)c2)s1 | – | 5.52 |
